Legend:
Rattus norvegicus [1] = assay: Tested in vivo for ability to inhibit PAF-induced hypotension in rats by measuring the drop in mean arterial blood pressure(mmHg) after 20 minutes activity; type: functional
How it was run: (§1)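 Male Sprague-Dawley rats (225 ± 2 g) under sodium pentobarbital (50 mg/kg ip). PAF 0.66 µg/kg injected; compounds 5 mg/kg iv given 3 min later at maximal blood pressure fall. Blood pressure changes recorded for 30 min after PAF, compared with vehicle controls (five rats per group).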

Rattus norvegicus [2] = assay: Tested in vivo for ability to inhibit PAF-induced hypotension in rats by measuring the drop in mean arterial blood pressure(mmHg) after 3 minutes activity; type: functional; how it was run: as §1

Compound	MABP (Rattus norvegicus [1])	MABP (Rattus norvegicus [2])
CCO/C(O)=C1/C(C)=NC(C)=C(C(=O)OCCSc2ccccc2)C1C (configuration not stated)	23 mmHg	52 mmHg
CCCC1C(C(=O)OCCSCC)=C(C)N=C(C)/C1=C(/O)OCC (configuration not stated)	71 mmHg	106 mmHg
CO/C(O)=C1\C(C)=NC(C)=C(C(=O)OCCSc2ccccc2)C1C (configuration not stated)	14 mmHg	30 mmHg
CCO/C(O)=C1\C(C)=NC(C)=C(C(=O)OCCSC)C1C (configuration not stated)	29 mmHg	88 mmHg
CO/C(O)=C1\C(C)=NC(C)=C(C(=O)OCCSC)C1C (configuration not stated)	5 mmHg	51 mmHg
CC1=NC(C)=C(C(=O)OCCSc2ccccc2)C(C)/C1=C(\O)OC(C)C (configuration not stated)	27 mmHg	78 mmHg
CCO/C(O)=C1\C(C)=NC(C)=C(C(=O)OCCSC)C1CC (configuration not stated)	36 mmHg	77 mmHg
CCO/C(O)=C1\C(C)=NC(C)=C(C(=O)OCCSCC)C1C (configuration not stated)	18 mmHg	64 mmHg
CCCC1C(C(=O)OCCSC)=C(C)N=C(C)/C1=C(/O)OCC (configuration not stated)	60 mmHg	101 mmHg
CCSCCO/C(O)=C1\C(C)=NC(C)=C(C(=O)OC)C1C (configuration not stated)	32 mmHg	68 mmHg
CC1=NC(C)=C(C(=O)OCCSc2ccccc2)C(C)/C1=C(\O)OCC1CCCO1 (configuration not stated)	21 mmHg	63 mmHg
